Values after ≈ are worked out from the molar mass of the structure shown. Active and inactive are the calls of the source. The rule behind the calls is not given here.
Experiments:
[1] = molecular target: T1, 1-deoxy-D-xylulose 5-phosphate reductoisomerase, apicoplastic (Plasmodium falciparum (isolate 3D7)) (UniProt Q8IKG4); test: Inhibition of Plasmodium falciparum DXR expressed in Escherichia coli BL21 CodonPlus (DE3)-RIL cells assessed as remaining activity using DOXP as substrate at 100 uM in presence of NADPH by UV-visible spectrophotometry relative to control
T1 sequence (whole entry): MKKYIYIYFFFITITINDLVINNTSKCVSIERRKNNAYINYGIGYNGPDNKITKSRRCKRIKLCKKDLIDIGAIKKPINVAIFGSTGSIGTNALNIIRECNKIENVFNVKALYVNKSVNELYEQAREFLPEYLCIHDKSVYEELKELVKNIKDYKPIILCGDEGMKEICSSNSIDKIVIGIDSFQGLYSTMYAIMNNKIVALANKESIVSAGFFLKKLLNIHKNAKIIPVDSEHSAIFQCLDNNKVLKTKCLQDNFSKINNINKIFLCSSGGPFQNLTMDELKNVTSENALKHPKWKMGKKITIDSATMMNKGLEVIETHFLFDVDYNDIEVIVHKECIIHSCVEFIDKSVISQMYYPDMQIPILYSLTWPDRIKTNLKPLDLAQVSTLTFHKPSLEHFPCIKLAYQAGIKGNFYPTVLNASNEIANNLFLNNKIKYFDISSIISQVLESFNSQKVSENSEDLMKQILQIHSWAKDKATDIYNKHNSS
In short: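 Recombinant His-tagged PfDXR purified by TALON affinity. Assay at 37 °C in 100 mM Tris pH 7.8, 25 mM MgCl2, 0.86 µM enzyme, 150 µM NADPH; reaction started with 144 µM DOXP. NADPH oxidation followed at 340 nm. Single inhibitor concentration 100 µM, given as percent remaining activity; technical duplicates.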

Plasmodium falciparum [2] = test: Antiplasmodial activity against Plasmodium falciparum 3D7 assessed as reduction in parasite growth by measuring DNA content after 3 days by PicoGreen staining based FLUOstar omega microplate reader analysis; format: functional, organism-based; settings: 3D7, 72 h
In short: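 Asynchronous cultures in 2% hematocrit, RPMI-1640 complete medium with 0.5% Albumax, under 5% O2/5% CO2/90% N2 at 37 °C. Diluted to 0.5% parasitemia, inhibitors 1.2 nM to 492.4 µM added at start. Growth read after 3 days as DNA content by PicoGreen fluorescence (485/528 nm). IC50 from 4-parameter nonlinear regression; technical duplicate, biological triplicate.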

[3] = molecular target: T2, 1-deoxy-D-xylulose 5-phosphate reductoisomerase (Mycobacterium tuberculosis) (UniProt P9WNS1); test: Inhibition of Mycobacterium tuberculosis DXR expressed in Escherichia coli BL21 CodonPlus (DE3)-RIL cells assessed as remaining activity using DOXP as substrate at 100 uM in presence of NADPH by UV-visible spectrophotometry relative to control
T2 sequence (whole entry): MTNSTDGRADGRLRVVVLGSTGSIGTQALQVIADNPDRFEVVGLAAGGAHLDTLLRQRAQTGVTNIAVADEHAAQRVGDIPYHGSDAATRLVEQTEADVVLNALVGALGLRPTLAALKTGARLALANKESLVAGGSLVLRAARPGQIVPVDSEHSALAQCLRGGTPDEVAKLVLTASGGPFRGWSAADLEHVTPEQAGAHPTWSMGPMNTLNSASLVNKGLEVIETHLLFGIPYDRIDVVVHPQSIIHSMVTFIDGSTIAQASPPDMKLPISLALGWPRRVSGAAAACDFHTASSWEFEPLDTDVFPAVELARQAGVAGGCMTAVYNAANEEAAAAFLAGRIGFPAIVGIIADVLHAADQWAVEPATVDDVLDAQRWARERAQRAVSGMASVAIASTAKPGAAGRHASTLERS
In short: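 Recombinant MtbDXR (pET101/D-TOPO in E. coli BL21 CodonPlus (DE3)-RIL, IMAC-purified) at 0.89 µM in 100 mM MES pH 6.5, 25 mM MgCl2, 150 µM NADPH, 47 µM DOXP, 37 °C. Inhibitor was tested at a single 100 µM. NADPH oxidation was followed at 340 nm, and percent remaining activity was reported. Technical duplicates.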

[4] = test system: Mycobacterium tuberculosis; test: Antibacterial activity against Mycobacterium tuberculosis H37Rv assessed as reduction in bacterial growth incubated for 2 weeks by macroscopic plate reader analysis; format: functional; settings: 336 h
In short: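 H37Rv grown in 7H9 broth with 0.08% NaCl, 0.4% glucose, 0.05% casitone and 0.05% tyloxapol, then diluted 1:500. Compounds were made as 20 mg/mL DMSO stocks and run as eleven 2-fold serial dilutions. Plates were held 2 weeks at 37 °C and MIC99 was read macroscopically. Three independent measurements.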

[5] = molecular target: T1, 1-deoxy-D-xylulose 5-phosphate reductoisomerase, apicoplastic (Plasmodium falciparum (isolate 3D7)); test: Inhibition of Plasmodium falciparum DXR expressed in Escherichia coli BL21 CodonPlus (DE3)-RIL cells using DOXP as substrate at 100 uM in presence of NADPH by UV-visible spectrophotometry relative to control
In short: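 PfDXR single-point test at 100 µM inhibitor. Conditions: 0.86 µM IMAC-purified enzyme, 100 mM Tris pH 7.8, 25 mM MgCl2, 150 µM NADPH, 37 °C. Reaction was started with 144 µM DOXP, and NADPH oxidation was monitored at 340 nm. Percent remaining activity was reported; technical duplicates.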

[6] = molecular target: T3, 1-deoxy-D-xylulose 5-phosphate reductoisomerase, apicoplastic (Plasmodium falciparum (isolate 3D7), UniProt Q8IKG4); test: Inhibition of Plasmodium falciparum DXR expressed in Escherichia coli BL21 CodonPlus (DE3)-RIL cells using DOXP as substrate in presence of NADPH by UV-visible spectrophotometry
T3 sequence (Q8IKG4 whole entry): T1 sequence (whole entry)

Plasmodium falciparum [7] = test: Antiplasmodial activity against Plasmodium falciparum E1-C12 harboring with had1 mutation assessed as reduction in parasite growth by measuring DNA content after 3 days in presence of IPP by PicoGreen staining based FLUOstar omega microplate reader analysis; format: functional, organism-based; settings: time 3.0 day
In short: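 IPP rescue in had1 E1-C12 parasites: 125 µM IPP was present for the whole assay. Cultures at 2% hematocrit in Albumax-supplemented RPMI, 5% O2/5% CO2, 37 °C, started at 0.5% parasitemia. Inhibitors were dosed at 1.2 nM–492.4 µM, and growth was read after 3 days by PicoGreen fluorescence. 4-parameter fit; duplicate wells, biological triplicates.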

Plasmodium falciparum [8] = test: Antiplasmodial activity against Plasmodium falciparum E1-C12 harboring with had1 mutation assessed as reduction in parasite growth by measuring DNA content after 3 days by PicoGreen staining based FLUOstar omega microplate reader analysis; format: functional, organism-based; settings: time 3.0 day
In short: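 E1-C12 (had1) parasites, asynchronous, at 2% hematocrit in RPMI-1640/0.5% Albumax with hypoxanthine, under 5% O2/5% CO2/90% N2 at 37 °C. Started at 0.5% parasitemia and dosed at 1.2 nM–492.4 µM. After 3 days, DNA was stained with PicoGreen (ex 485/em 528). IC50 came from a 4-parameter fit; technical duplicates, biological triplicates.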

[9] = Cytotoxicity against human HepG2 cells assessed as reduction in cell viability after 24 hrs by Cell Titer Glo assay; format: toxicity, cell-based
In short: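 HepG2 cells in DMEM with 4 mM L-glutamine and 4.5 g/L glucose, trypsinized and plated from a 4×10^5 cells/mL suspension. Compounds were tested as two-fold dilutions from 100 to 0.1 µg/mL, with a DMSO-only control, in duplicate. After 24 h at 37 °C, 5% CO2, CellTiter-Glo luminescence was read after 20 min in the dark.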

Row | SMILES | Activity [1] | IC50 (Plasmodium falciparum [2]) | Activity [3] | MIC [4] | inhibition [5] | IC50 [6] | Activity (Plasmodium falciparum [7]) | Activity (Plasmodium falciparum [8]) | IC50 at 24 h [9]
1 | CC(=O)N(CCC(c1ccc(Cl)c(Cl)c1)P(=O)(O)O)OCc1ccc2ccccc2c1 (stereo not given) | 46.6% | 60.9 µM | 82.1% | 24.2 µM (≈ 11.7 µg/mL) | – | – | – | – | –
2 | CC(=O)N(CCC(c1ccc(Cl)c(Cl)c1)P(=O)(OCOC(=O)C(C)(C)C)OCOC(=O)C(C)(C)C)OCc1ccc(-c2ccc(C(C)C)cc2)cc1 (stereo not given) | – | 14.9 µM | – | > 128 µM | – | – | – | – | –
3 | CC(=O)N(CCC(c1ccc(Cl)c(Cl)c1)P(=O)(O)O)OC(C)c1ccc(Cl)cc1 (stereo not given) | – | 68.6 µM | 66.2% | 72 µM (≈ 34.6 µg/mL) | > 90% | 20.4 µM | – | – | –
4 | CC(=O)N(CCC(c1ccc(Cl)c(Cl)c1)P(=O)(O)O)OC(C)c1ccc(C)cc1 (stereo not given) | – | 3.53 µM | 30.7% | > 101 µM | > 90% | 1.21 µM | inactive | Active | > 200 µM
5 | CC(=O)N(O)CCC(c1ccc(Cl)c(Cl)c1)P(=O)(OCOC(=O)C(C)(C)C)OCOC(=O)C(C)(C)C (stereo not given) | – | 13 µM | – | 8.1 µM (≈ 4.62 µg/mL) | – | – | – | – | –
6 | CC(=O)N(CCC(c1ccc(Cl)c(Cl)c1)P(=O)(O)O)OCc1ccccc1 (stereo not given) | 26.7% | 31.5 µM | 34.2% | > 214 µM | – | – | – | – | –
7 | COc1ccc(C(C)ON(CCC(c2ccc(Cl)c(Cl)c2)P(=O)(OCOC(=O)C(C)(C)C)OCOC(=O)C(C)(C)C)C(C)=O)cc1 (stereo not given) | – | 0.37 µM | – | 6.5 µM (≈ 4.58 µg/mL) | – | – | inactive | Active | > 140 µM
8 | CC(=O)N(CCC(c1ccc(Cl)c(Cl)c1)P(=O)(O)O)OCc1ccc(Br)cc1 (stereo not given) | 53.1% | 67.8 µM | 72.3% | > 92 µM | – | – | – | – | –
9 | CC(=O)N(CCC(c1ccc(Cl)c(Cl)c1)P(=O)(O)O)OCc1ccc(C(C)C)cc1 (stereo not given) | – | 68.7 µM | 80.9% | 12.3 µM (≈ 5.83 µg/mL) | > 90% | 26.5 µM | – | – | –
10 | CC(=O)N(CCC(c1ccc(Cl)c(Cl)c1)P(=O)(OCOC(=O)C(C)(C)C)OCOC(=O)C(C)(C)C)OCc1ccc2ccccc2c1 (stereo not given) | – | 14 µM | – | 8.8 µM (≈ 6.25 µg/mL) | – | – | – | – | –
11 | CC(=O)N(CCC(c1ccc(Cl)c(Cl)c1)P(=O)(OCOC(=O)C(C)(C)C)OCOC(=O)C(C)(C)C)OCCCCc1ccccc1 (stereo not given) | – | 13.9 µM | – | 17.8 µM (≈ 12.5 µg/mL) | – | – | – | – | –
12 | CC(=O)N(CCC(c1ccc(Cl)c(Cl)c1)P(=O)(OCOC(=O)C(C)(C)C)OCOC(=O)C(C)(C)C)OCc1ccccc1 (stereo not given) | – | 41.6 µM | – | 9.5 µM (≈ 6.28 µg/mL) | – | – | – | – | –
13 | CC(=O)N(O)CCC(c1ccc(Cl)c(Cl)c1)P(=O)(O)O (stereo not given) | – | 18.6 µM | 15.7% | > 266 µM | > 90% | 13.6 µM | – | – | –

Reference: ChEMBL document CHEMBL5576114, “Inhibition of DXR in the MEP pathway with lipophilic N-alkoxyaryl FR900098 analogs” (RSC Med Chem, 2024)
